Laboratory results: ChEMBL document CHEMBL1146825, “Triaryl methane derivatives as antiproliferative agents” (Bioorg Med Chem Lett, 2004)

Columns and labels:
NIH3T3 [1] = experiment: Mitogen-induced cell proliferation assay to evaluate the antiproliferative effect in NIH 3T3 cells; type: functional, cell-based; settings: Mus musculus
Procedure, shortened: (§1)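 NIH 3T3 mouse fibroblasts given a mitogenic stimulus (e.g. PDGF or bFGF) for 10 h, then [3H]thymidine added. Cultured a further 21 h at 37 C, 5% CO2, then washed four times with DME. Acid-precipitable radioactivity extracted with cold 10% TCA, neutralized with 0.3 N NaOH, and counted by scintillation.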

NIH3T3 [2] = experiment: Percent inhibition at 10 uM determined against mouse NIH 3T3 cells; type: functional; procedure, shortened: as §1
NCI-H460 [3] = experiment: Effect of 50 uM compound on NCI-H460 non-small cell lung cancer cells cycle progression in G2-M phase by flow cytometry; type: functional, Homo sapiens
Procedure, shortened: (§2)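 NCI-H460 cells serum-starved 56 h, then released into complete medium containing compound (25 or 50 uM) or 0.1% DMSO vehicle for 16 h. Harvested, washed in cold PBS, fixed in 70% ethanol at 4 C for at least 4 h. Treated with ribonuclease and propidium iodide 30 min at 37 C. DNA content read by flow cytometry; percent of cells in G0-G1, S and G2-M.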

NCI-H460 [4] = experiment: Effect of 25 uM compound on NCI-H460 non-small cell lung cancer cells cycle progression in S phase by flow cytometry; type: functional, Homo sapiens; procedure, shortened: as §2
NCI-H460 [5] = experiment: Effect of 25 uM compound on NCI-H460 non-small cell lung cancer cells cycle progression in G2M phase by flow cytometry; type: functional, Homo sapiens; procedure, shortened: as §2
NCI-H460 [6] = experiment: Effect of 50 uM compound on NCI-H460 non-small cell lung cancer cells cycle progression in G0G1 phase by flow cytometry; type: functional, Homo sapiens; procedure, shortened: as §2
NCI-H460 [7] = experiment: Effect of 50 uM compound on NCI-H460 non-small cell lung cancer cells cycle progression in S phase by flow cytometry; type: functional, Homo sapiens; procedure, shortened: as §2
NCI-H460 [8] = experiment: Effect of 25 uM compound on NCI-H460 non-small cell lung cancer cells cycle progression in G0G1 phase by flow cytometry; type: functional, Homo sapiens; procedure, shortened: as §2

Compound `OC(c1ccccc1)(c1ccccc1)c1ccccc1Cl` has an IC50 (NIH3T3 [1]) of 2.1 µM.

In the case of `OC(c1ccccc1)(c1ccc(Br)cc1)c1ccc(Br)cc1`, the IC50 (NIH3T3 [1]) is reported as 0.5 µM.

`OC(c1ccccc1)(c1ccccc1)C1CCCCC1` showed an IC50 (NIH3T3 [1]) of 9.5 µM.

With `N#CC(c1ccccc1)(c1ccccc1)C1CCCCC1` the IC50 (NIH3T3 [1]) was 0.9 µM.

For `CCOC(=O)C(c1ccccc1)(c1ccccc1)N1CCCCC1`, the IC50 (NIH3T3 [1]) was 2.2 µM.

With `CCOC(c1ccccc1)(c1ccccc1)c1ccc(-c2ccccc2)cc1` the IC50 (NIH3T3 [1]) was 2.2 µM and the inhibition at 10 µM (NIH3T3 [2]) was 99%.

Work on `OC(Cc1ccccc1)(c1ccccc1)c1ccccc1` yielded a Cell (NCI-H460 [3]) of 5%, a Cell (NCI-H460 [4]) of 44.63% and a Cell (NCI-H460 [5]) of 8.57%. For the same compound, the IC50 (NIH3T3 [1]) was 0.4 µM, the Cell (NCI-H460 [6]) was 69.91% and the Cell (NCI-H460 [7]) was 25.09%. The inhibition at 10 µM (NIH3T3 [2]) was 98% and the Cell (NCI-H460 [8]) was 46.8%.

In the case of `OC(c1ccccc1)(c1ccccc1)c1ccc(Cl)cc1`, the IC50 (NIH3T3 [1]) is reported as 0.8 µM.

`N#CC(c1ccccc1)(c1ccccc1)c1ccccc1Cl` gave an IC50 (NIH3T3 [1]) of 2.2 µM.

Compound `OC(c1ccccc1)(c1ccccc1)c1cccc2ccccc12` has an IC50 (NIH3T3 [1]) of 1.6 µM.

Compound `Oc1ccccc1C(O)(c1ccccc1)c1ccccc1Cl` (stereo not given) has an IC50 (NIH3T3 [1]) of 1 µM and an inhibition at 10 µM (NIH3T3 [2]) of 99%.

For `Nc1ccc(C(O)(c2ccc(N)cc2)c2ccc(N)cc2)cc1`, the IC50 (NIH3T3 [1]) was 0.2 µM.

In the case of `OC(c1ccccc1)(c1ccccc1)c1ccc(C(F)(F)F)cc1`, the IC50 (NIH3T3 [1]) is reported as 3.1 µM.

With `O=C(O)CC(c1ccccc1)(c1ccccc1)c1ccccc1Cl` the IC50 (NIH3T3 [1]) was 1.2 µM.

`N#CC(c1ccccc1)(c1ccccc1)c1ccc([N+](=O)[O-])cc1` gave an IC50 (NIH3T3 [1]) of 1.7 µM.

`Cc1ccc(C(O)(c2ccc(C)cc2)c2ccc(C)cc2)cc1` was tested, and the IC50 (NIH3T3 [1]) was 3 µM.

With `O=[N+]([O-])c1ccc(C(O)(c2ccccc2)c2ccccc2)c(Cl)c1` the IC50 (NIH3T3 [1]) was 0.3 µM and the inhibition at 10 µM (NIH3T3 [2]) was 94%.

Compound `Clc1ccccc1C(c1ccccc1)c1ccccc1` [2-CHLOROPHENYL-BISPHENYLMETHANE(MAJOR)] has an IC50 (NIH3T3 [1]) of 3.9 µM.

`OC(c1ccccc1)(c1ccccc1)c1ccccc1` [TRIPHENYLMETHANOL] showed an IC50 (NIH3T3 [1]) of 2 µM and an inhibition at 10 µM (NIH3T3 [2]) of 99%.
